Among the data in ChEMBL document CHEMBL1781980, “Structure-activity relationship studies to probe the phosphoprotein binding site on the carboxy terminal domains of the breast cancer susceptibility gene 1” (J Med Chem, 2011) are Activity, Kd and IC50 values, retold here.

Test [1] has as its target T1, Breast cancer type 1 susceptibility protein (Homo sapiens, UniProt P38398). In words: Binding affinity to BRCA1 by isothermal titration calorimetric assay. An outline of the steps: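 Direct ITC titration at 25°C. Protein dialyzed three times (2 h each) into 50mM KH2PO4 pH = 7.2; final dialysate used for reference cell and to dissolve peptides. Peptides (100 – 400 μM) in syringe, protein (10 – 20 μM) in cell; 3 μL first injection then 29 × 10 μL every 3 minutes, stirred at 307 rpm. Peptide-into-buffer dilution curves collected; Kd and ΔG, ΔH, ΔS derived.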

Test [2] has as its target T1, Breast cancer type 1 susceptibility protein. Briefly: Inhibition of BRCA1 by fluorescence polarization assay. The method in brief: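 Competitive fluorescence polarization assay. Peptides titrated into a mixture of BRCT protein (1000 nM) and fluorescently labeled tetrapeptide (100 nM). Polarization and fluorescence read on a plate reader. IC50 values obtained by non-linear least square fitting.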
Target sequence in this assay (P38398 whole entry): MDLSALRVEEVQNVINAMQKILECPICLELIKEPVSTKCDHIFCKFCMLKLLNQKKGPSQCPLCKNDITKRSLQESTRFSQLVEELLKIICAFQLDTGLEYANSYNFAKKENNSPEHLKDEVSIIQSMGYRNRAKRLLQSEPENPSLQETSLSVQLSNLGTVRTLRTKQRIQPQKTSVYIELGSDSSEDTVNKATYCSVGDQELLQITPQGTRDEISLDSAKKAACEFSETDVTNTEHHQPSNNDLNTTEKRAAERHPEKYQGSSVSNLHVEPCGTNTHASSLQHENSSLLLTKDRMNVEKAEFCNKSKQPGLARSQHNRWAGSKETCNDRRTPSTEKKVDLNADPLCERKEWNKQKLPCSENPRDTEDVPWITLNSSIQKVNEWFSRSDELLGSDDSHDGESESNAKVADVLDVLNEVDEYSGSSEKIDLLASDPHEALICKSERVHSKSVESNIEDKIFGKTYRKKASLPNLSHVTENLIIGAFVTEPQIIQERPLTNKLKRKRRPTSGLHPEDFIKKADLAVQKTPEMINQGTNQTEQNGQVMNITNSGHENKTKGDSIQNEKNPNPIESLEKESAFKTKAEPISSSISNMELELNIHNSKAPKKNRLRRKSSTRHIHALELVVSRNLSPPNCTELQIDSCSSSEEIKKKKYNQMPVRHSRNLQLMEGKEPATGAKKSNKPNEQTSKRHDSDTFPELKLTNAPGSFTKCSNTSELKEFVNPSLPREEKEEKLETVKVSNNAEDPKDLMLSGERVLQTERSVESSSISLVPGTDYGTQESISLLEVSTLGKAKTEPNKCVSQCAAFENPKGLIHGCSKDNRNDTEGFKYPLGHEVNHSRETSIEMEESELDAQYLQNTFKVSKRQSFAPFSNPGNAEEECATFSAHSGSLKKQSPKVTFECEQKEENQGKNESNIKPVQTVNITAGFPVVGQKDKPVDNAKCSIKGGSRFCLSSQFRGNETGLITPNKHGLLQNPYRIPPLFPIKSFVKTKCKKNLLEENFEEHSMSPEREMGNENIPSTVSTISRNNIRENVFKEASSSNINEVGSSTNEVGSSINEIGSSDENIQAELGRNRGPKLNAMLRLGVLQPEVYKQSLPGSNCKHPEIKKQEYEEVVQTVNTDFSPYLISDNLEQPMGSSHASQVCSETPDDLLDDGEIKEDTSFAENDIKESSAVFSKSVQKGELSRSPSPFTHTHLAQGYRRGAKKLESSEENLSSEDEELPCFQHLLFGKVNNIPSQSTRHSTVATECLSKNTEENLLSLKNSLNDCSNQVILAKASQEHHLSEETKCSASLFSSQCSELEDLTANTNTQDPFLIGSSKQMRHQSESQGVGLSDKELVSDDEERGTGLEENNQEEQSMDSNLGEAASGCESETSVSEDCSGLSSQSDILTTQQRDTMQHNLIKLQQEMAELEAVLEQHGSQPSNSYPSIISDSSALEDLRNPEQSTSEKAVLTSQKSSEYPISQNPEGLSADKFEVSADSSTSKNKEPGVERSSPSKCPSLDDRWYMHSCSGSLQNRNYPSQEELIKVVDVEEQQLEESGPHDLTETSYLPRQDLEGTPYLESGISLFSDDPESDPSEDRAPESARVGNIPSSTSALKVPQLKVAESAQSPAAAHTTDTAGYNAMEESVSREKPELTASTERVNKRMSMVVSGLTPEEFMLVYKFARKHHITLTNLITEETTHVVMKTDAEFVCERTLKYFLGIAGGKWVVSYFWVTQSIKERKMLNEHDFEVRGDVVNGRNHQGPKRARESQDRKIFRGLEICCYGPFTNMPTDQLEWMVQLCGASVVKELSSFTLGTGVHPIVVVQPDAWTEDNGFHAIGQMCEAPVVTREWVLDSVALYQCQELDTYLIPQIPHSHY
(In general: Polarisation of emitted light reports the rotation of a fluorescent probe.)

In general, Kd refers to a measure of binding affinity in units of concentration. Low readings indicate a tighter complex, high ones a looser complex. Usually IC50 stands for the point on the concentration scale where inhibition reaches its midpoint.

Activity calls are given as the source filed them. The calls are words filed in the database; no cut-off is given here. Non-standard residues stand in square brackets, D forms with d. Residues, ends and D or L forms follow the SMILES beside them. pS = N[C@@H](COP(=O)(O)O)C(=O)O

Consider `CC(=O)N[C@@H](COP(=O)(O)O)C(=O)N1CCC[C@H]1C(=O)N[C@H](C(=O)N[C@@H](Cc1ccccc1)C(N)=O)[C@@H](C)O` (Ac-[pS]PTF-NH2), for which, in test [1], the result was Active.
`CC[C@H](C)[C@H](N)C(=O)N[C@@H](CO)C(=O)N[C@@H](CCCNC(=N)N)C(=O)N[C@@H](CO)C(=O)N[C@H](C(=O)N[C@@H](COP(=O)(O)O)C(=O)N1CCC[C@H]1C(=O)N[C@H](C(=O)N[C@@H](Cc1ccccc1)C(=O)N[C@@H](CC(N)=O)C(=O)N[C@@H](CCCCN)C(=O)N[C@@H](CCC(N)=O)C(=O)N[C@H](C(=O)O)[C@@H](C)O)[C@@H](C)O)[C@@H](C)O` registered a Kd in test [1] of 410 nM.
Same read-out and setting: for `CC(=O)N[C@@H](CO)C(=O)N[C@@H](CCCNC(=N)N)C(=O)N[C@@H](CO)C(=O)N[C@H](C(=O)N[C@@H](COP(=O)(O)O)C(=O)N1CCC[C@H]1C(=O)N[C@H](C(=O)N[C@@H](Cc1ccccc1)C(=O)N[C@@H](CC(N)=O)C(=O)N[C@@H](CCCCN)C(N)=O)[C@@H](C)O)[C@@H](C)O` the value was 440 nM.
`CC(=O)N[C@@H](CCC(=O)O)C(=O)N1CCC[C@H]1C(=O)N[C@H](C(=O)N[C@@H](Cc1ccccc1)C(N)=O)[C@@H](C)O` (Ac-EPTF-NH2) displayed an IC50 in test [2] greater than 250000 nM.
Turning to `CC(=O)N[C@@H](COP(=O)(O)O)C(=O)N1CCC[C@H]1C(=O)N[C@H](C(=O)N[C@@H](Cc1ccccc1)C(=O)O)C(C)C` (Ac-[pS]PVF-OH), the result in test [1] was Active.
For `CC(=O)N[C@@H](COP(=O)(O)O)C(=O)N1CCC[C@H]1C(=O)N[C@H](C(=O)N[C@@H](Cc1ccccc1)C(N)=O)C(C)C` (Ac-[pS]PVF-NH2), the result in test [1] was Active.
